Assay results reported in ChEMBL document CHEMBL4765423, “Antikinetoplastid SAR study in 3-nitroimidazopyridine series: Identification of a novel non-genotoxic and potent anti-T. b. brucei hit-compound with improved pharmacokinetic properties” (Eur J Med Chem, 2020).

Key:
Albumin = Albumin (Homo sapiens, UniProt P02768); assay: Binding affinity to human albumin incubated for 4 hrs by LC-MS analysis; assay type: ADME; details: read-out: PB (converted)
[1] = Electrochemical behavior of the compound assessed as redox potential corrected toward normal hydrogen electrode by cyclic voltammetry
[2] = Microsomal stability in CD-1 mouse liver microsomes assessed as half life in presence of NADP measured up to 40 mins by LC-MS analysis; assay type: ADME, Microsome
Procedure, shortened: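 Compound was incubated in duplicate with female CD-1 mouse microsomes at 37 °C in 50 mM phosphate, pH 7.4. An NADP-regenerating system was present (MgCl₂ 5 mM, NADP 1 mM, G6PDH 0.4 U/mL, G6P 5 mM).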

Leishmania infantum = assay: Antileishmanial activity against Leishmania infantum MHOM/MA/67/ITMAP-263 axenic amastigotes assessed as inhibition of parasitic metabolic activity incubated for 48 hrs by steady Glow reagent based luminescence assay; assay type: functional, organism-based; details: MHOM/MA/67/ITMAP-263, 48 h
Procedure, shortened: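 Luciferase-expressing promastigotes were acidified (pH 5.4, 24 h, 24 °C) and then held 24 h at 37 °C to give axenic amastigotes. These were used at 2×10⁶/mL with compound (DMSO <0.5%), in duplicate, for 48 h at 37 °C. Luciferase luminescence was read. EC50 came from non-linear regression, as the mean of three independent experiments.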

Leishmania donovani [3] = assay: Antileishmanial activity against Leishmania donovani MHOM/IN/00/DEVI promastigotes assessed as inhibition of parasitic metabolic activity measured after 72 hrs by MTT assay; assay type: functional, organism-based
Procedure, shortened: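 Log-phase promastigotes at 10⁶/mL were grown in Schneider's medium with 20% FCS at 27 °C. Compound was added from DMSO stock (final <0.5% v/v), in duplicate, for 72 h. Metabolic activity was read by MTT (4 h, 27 °C) and absorbance at 570 nm. EC50 came from non-linear dose-response regression, as the mean of ≥3 independent experiments.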

[4] = test system: Trypanosoma brucei brucei; assay: Antitrypanosomal activity against bloodstream form Trypanosoma brucei brucei AnTat 1.9 trypomastigotes assessed as reduction in parasite viability incubated for 69 hrs by Alamar Blue dye based assay; assay type: functional, organism-based; details: AnTat 1.9, 69 h
Procedure, shortened: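 BSF parasites were cultured in MEM/Baltz medium with 20% heat-inactivated horse serum, mercaptoethanol, L-cysteine and bathocuproine, at 37 °C and 5% CO₂. Cells were seeded at 2000 parasites/100 µL with compound from DMSO, in duplicate, for 69 h. Alamar Blue was added for 5 h and fluorescence read (ex 530/em 590 nm). EC50 came from non-linear regression over three independent experiments.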

[5] = Cytotoxicity against human HepG2 cells assessed as reduction in cell viability after 72 hrs by MTT assay; assay type: cell-based
Procedure, shortened: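 MTT was applied at 0.5 mg/mL for 2 h, formazan was dissolved in DMSO, and absorbance read at 570 nm with a 630 nm reference. Doxorubicin was the positive control. CC50 was taken from the dose-response curve, as the mean of three experiments.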

[6] = Selectivity index, ratio of CC50 for human HepG2 cells to EC50 for Trypanosoma brucei brucei trypomastigotes AnTat 1.9; assay type: toxicity; details: read-out: Ratio CC50/EC50
[7] = Selectivity index, ratio of CC50 for human HepG2 cells to EC50 for antileishmanial activity against Leishmania donovani MHOM/IN/00/DEVI promastigotes; assay type: toxicity; details: read-out: Ratio CC50/EC50
[8] = Selectivity index, ratio of CC50 for human HepG2 cells to EC50 for antileishmanial activity against Leishmania infantum MHOM/MA/67/ITMAP-263 axenic amastigotes; assay type: toxicity; details: read-out: Ratio CC50/EC50
Leishmania donovani [9] = assay: Antileishmanial activity against Leishmania donovani amastigotes infected in human THP1 cells assessed as reduction in parasite infection treated with compound at 24 hrs post infection and measured after 120 hrs by Giemsa staining-based assay; assay type: functional, organism-based; details: THP-1
Procedure, shortened: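 THP-1 cells were differentiated with PMA (50 ng/mL, 48 h). They were infected 10:1 with promastigotes acidified at pH 5.4, for 24 h. Compound was added (DMSO <0.5%), in duplicate, and cells were incubated 120 h at 37 °C, 5% CO₂. Cells were methanol-fixed and Giemsa-stained, and ≥200 cells were counted for % infected macrophages. IC50 came from regression, as the mean of ≥3 experiments.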

[10] = Aqueous solubility of compound; assay type: physicochemical; details: buffer
[11] = Permeability of the compound in pH 7.4 Prisma HT buffer at 100 uM incubated for 4 hrs by PAMPA-BBB assay method

Chain of Albumin (P02768 whole entry): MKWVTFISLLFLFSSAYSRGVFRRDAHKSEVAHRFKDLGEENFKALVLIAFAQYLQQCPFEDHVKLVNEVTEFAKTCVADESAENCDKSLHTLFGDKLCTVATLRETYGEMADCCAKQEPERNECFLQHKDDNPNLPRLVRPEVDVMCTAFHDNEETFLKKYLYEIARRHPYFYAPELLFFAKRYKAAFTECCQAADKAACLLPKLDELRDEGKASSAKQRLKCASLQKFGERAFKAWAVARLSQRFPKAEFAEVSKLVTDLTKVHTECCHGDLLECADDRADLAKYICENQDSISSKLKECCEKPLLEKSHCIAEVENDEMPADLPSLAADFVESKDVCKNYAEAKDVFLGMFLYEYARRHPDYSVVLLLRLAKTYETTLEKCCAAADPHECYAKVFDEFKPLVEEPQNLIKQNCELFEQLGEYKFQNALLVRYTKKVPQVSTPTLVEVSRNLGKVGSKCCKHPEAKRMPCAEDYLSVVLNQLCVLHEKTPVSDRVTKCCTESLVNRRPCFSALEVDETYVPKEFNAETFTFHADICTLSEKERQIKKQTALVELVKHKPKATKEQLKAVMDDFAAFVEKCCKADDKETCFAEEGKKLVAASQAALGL

Compound | fraction unbound at 4 h (Albumin) | Activity [1] [V] | half-life [2] [min] | EC50 (Leishmania infantum) [µM] | EC50 (Leishmania donovani [3]) [µM] | EC50 [4] [µM] | CC50 at 72 h [5] [µM] | selectivity ratio [6] | selectivity ratio [7] | selectivity ratio [8] | EC50 (Leishmania donovani [9]) [µM] | solubility [10] | Papp at 4 h, 100 µM [11] [×10⁻⁶ cm/s]
O=[N+]([O-])c1c(CS(=O)(=O)c2ccccc2)nc2c(Br)cc(Cl)cn12 | 0.035 | -0.65 | 12 |  |  |  |  |  |  |  |  |  | 
O=[N+]([O-])c1c(CS(=O)(=O)C2CCCCC2)nc2c(Br)cc(Cl)cn12 |  |  |  | > 100 | 0.9 | 0.5 | > 15.6 | > 31.2 | > 17.3 |  |  |  | 
O=[N+]([O-])c1c(CO)nc2c(Sc3ccc(Cl)cc3)cc(Cl)cn12 |  |  |  | 7.9 | 4 | > 50 | > 15.6 |  | > 3.9 | > 2 |  |  | 
O=[N+]([O-])c1c(CS(=O)(=O)C2CCCCC2)nc2c(Sc3ccc(Cl)cc3)cc(Cl)cn12 |  |  |  | 1.6 | 1.9 | 1.5 | > 31.2 | > 20.8 | > 16.4 | > 19.5 | > 10 |  | 
O=[N+]([O-])c1c(CS(=O)(=O)c2ccccc2)nc2c([Se]c3ccc(Cl)cc3)cc(Cl)cn12 |  |  |  | 0.9 | 0.7 | 0.3 | > 7.8 | > 26 | > 11.1 | > 8.7 |  | Insoluble | 
O=[N+]([O-])c1c(CS(=O)(=O)c2cccnc2)nc2c(Br)cc(Cl)cn12 | 0.13 |  | 27 | 77.8 | 0.8 | 0.025 | > 62.5 | > 2500 | > 78 | > 0.8 |  | Soluble | 
O=[N+]([O-])c1c(CSc2ccccc2)nc2c(Sc3ccc(Cl)cc3)cc(Cl)cn12 |  | -0.72 |  |  | 7.4 | > 50 | > 15.6 |  | > 2.1 |  |  |  | 
CSc1ccc(OCc2ncc([N+](=O)[O-])n2C)cc1 [FEXINIDAZOLE] |  | -0.83 |  |  |  |  |  |  |  |  |  |  | 
O=[N+]([O-])c1c(CS(=O)(=O)c2ccccc2)nc2c(Br)cc(C(F)(F)F)cn12 |  | -0.6 |  | > 3.1 | 6.2 | 4 | > 15.6 | > 3.9 | > 2.5 |  |  |  | 
Cc1cc(Br)c2nc(CS(=O)(=O)c3ccccc3)c([N+](=O)[O-])n2c1 |  | -0.76 |  | > 3.1 | 5.6 | 1.2 | > 31.2 | > 26 | > 5.6 |  |  |  | 
O=[N+]([O-])c1c(CO)nc2c(Br)cc(Cl)cn12 |  |  |  | 46.3 | > 12.5 | > 50 | > 125 |  |  | > 5.4 |  |  | 
CSCc1nc2c(Br)cc(Cl)cn2c1[N+](=O)[O-] |  |  |  |  |  | 2.2 | > 15.6 | > 7.1 |  |  |  | Insoluble | 
CC1CS(=O)(=O)CCN1/N=C/c1ccc([N+](=O)[O-])o1 (stereo unspecified) [NIFURTIMOX] |  | -0.61 |  |  |  |  |  |  |  |  |  |  | 
Cc1cc(Sc2ccc(Cl)cc2)c2nc(CS(=O)(=O)c3ccccc3)c([N+](=O)[O-])n2c1 |  | -0.76 |  | 5 | 2.6 | 1.8 | > 62.5 | > 34.7 | > 24 | 12.5 |  |  | 
C[C@@H]1[C@H](O)[C@@H](C)/C=C/C=C/C=C/C=C/C=C/C=C/C=C/[C@H](O[C@@H]2O[C@H](C)[C@@H](O)[C@H](N)[C@@H]2O)C[C@@H]2O[C@](O)(C[C@@H](O)C[C@@H](O)[C@H](O)CC[C@@H](O)C[C@@H](O)CC(=O)O[C@H]1C)C[C@H](O)[C@H]2C(=O)O [AMPHOTERICIN B] |  |  |  | 0.06 |  |  |  |  |  |  |  |  | 
CS(=O)(=O)Cc1nc2c(Sc3ccc(Cl)cc3)cc(Cl)cn2c1[N+](=O)[O-] | 0.011 |  | 12 | 10.3 | 1.2 | 0.067 | > 31.2 | > 466 | > 26 | > 3 |  |  | 
O=[N+]([O-])c1c(CS(=O)(=O)c2ccccc2)nc2c(Sc3ccc(Cl)cc3)cc(C(F)(F)F)cn12 |  | -0.58 |  |  | 1.9 | 0.17 | > 7.8 | > 45.9 | > 4.1 |  |  |  | 
COc1ccc(Nc2cc(Cl)cn3c([N+](=O)[O-])c(CS(=O)(=O)c4ccccc4)nc23)cc1 |  |  |  |  |  |  | > 3.9 |  |  |  |  | Insoluble | 
C[S+]([O-])Cc1nc2c(Br)cc(Cl)cn2c1[N+](=O)[O-] (stereo unspecified) |  |  |  |  |  | 0.02 | 51.4 | 2570 |  |  |  |  | 
O=[N+]([O-])c1c(CS(=O)(=O)c2cccnc2)nc2c(Sc3ccc(Cl)cc3)cc(Cl)cn12 |  |  |  | 0.8 | 0.5 | 1.2 | > 31.2 | > 26 | > 62.4 | > 39 | > 10 |  | 
O=[N+]([O-])c1c(CSc2ccccc2)nc2c(Br)cc(Cl)cn12 |  | -0.7 |  | 17.8 | > 12.5 | > 50 | > 31.2 |  |  | > 1.8 |  |  | 
Cc1nc2c(Br)cc(Cl)cn2c1[N+](=O)[O-] |  |  |  | 32.1 | > 12.5 | > 50 | > 125 |  |  | > 3.9 |  |  | 
O=[N+]([O-])c1cnc2c(Sc3ccc(Cl)cc3)cc(Cl)cn12 |  | -0.74 |  |  | 2.5 | 0.085 | > 7.8 | > 92.8 | > 3.1 |  |  | Insoluble | 
O=[N+]([O-])c1c(CS(=O)(=O)c2ccccc2)nc2c(Nc3ccccc3)cc(Cl)cn12 |  | -0.69 |  |  |  |  | > 3.9 |  |  |  |  | Insoluble | 
O=[N+]([O-])c1cnc2c(Br)cc(Cl)cn12 |  |  |  | 15.9 | 9.3 | 0.4 | 16.2 | 40.5 | 1.7 | 1 |  |  | 
CS(=O)(=O)Cc1nc2c(Br)cc(Cl)cn2c1N |  |  |  | > 100 | > 12.5 | 7.2 | > 125 |  |  |  |  |  | 
O=[N+]([O-])c1c(CS(=O)(=O)c2ccccc2)nc2c(Nc3ccc(Cl)cc3)cc(Cl)cn12 |  |  |  |  |  |  | > 3.9 |  |  |  |  | Insoluble | 
Cn1c(=O)c2[nH]cnc2n(C)c1=O.O [THEOPHYLLINE] |  |  |  |  |  |  |  |  |  |  |  |  | 0.47
Cc1nc2c(Sc3ccc(Cl)cc3)cc(Cl)cn2c1[N+](=O)[O-] |  | -0.79 |  |  | > 12.5 |  | > 7.8 |  |  |  |  |  | 
